Measured values from ChEMBL document CHEMBL1122900, “Effects of alkyl and aryl substitution on the myocardial specificity of radioiodinated phosphonium, arsonium, and ammonium cations” (J Med Chem, 1985).
Values belong to the compound of their own block, whether it stands above or below them.

What was measured:
Rattus norvegicus [1] = assay: Evaluated for the distribution of radioactivity in tissues of female Fischer rats kidneys after 60 minutes intravenous administration; dose/g, range 4.62-5.60; format: ADME, organism-based, Kidney; details: in vivo, 1 h
Rattus norvegicus [2] = assay: Evaluated for the distribution of radioactivity in tissues of female Fischer rats liver after 60 minutes intravenous administration; dose/g, range 0.73-1.19; format: ADME, organism-based; details: in vivo, 1 h
Procedure, shortened: (§1)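 Female Fischer 344 rats (10-12 weeks, 170-200 g), fed ad libitum, got a single iv tail-vein injection under ether anaesthesia of the 125I-labelled cation (2.85-8.38 μCi). The tracer was dissolved in Me2SO, diluted with saline to 1% Me2SO and filtered. At the set times rats were killed by cervical fracture and blood taken by cardiac puncture. Organs were rinsed, blotted, weighed and gamma-counted against injectate standards. Results are %dose/g, mean and range, n=5. Thyroid weight was taken as 7.5 mg/100 g body weight.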

Rattus norvegicus [3] = assay: Evaluated for the distribution of radioactivity in tissues of female Fischer rats kidneys after 5 minutes intravenous administration; dose/g, range 14.4-20.1; format: ADME, organism-based, Kidney; details: in vivo
Rattus norvegicus [4] = assay: Evaluated for the distribution of radioactivity in tissues of female Fischer rats blood after 60 minutes intravenous administration; dose/g, range 0.13-0.15; format: ADME, organism-based; details: in vivo, 1 h
Rattus norvegicus [5] = assay: Evaluated for the distribution of radioactivity in tissues of female Fischer rats lungs after 5 minutes intravenous administration; dose/g, range 0.96-1.35; format: ADME, organism-based, Lung; details: in vivo; procedure, shortened: as §1
Rattus norvegicus [6] = assay: Evaluated for the distribution of radioactivity in tissues of female Fischer rats lungs after 60 minutes intravenous administration; dose/g, range 0.81-1.13; format: ADME, organism-based, Lung; details: in vivo, 1 h; procedure, shortened: as §1
Rattus norvegicus [7] = assay: Evaluated for the distribution of radioactivity in tissues of female Fischer rats blood after 30 minutes intravenous administration; dose/g, range 0.19-0.24; format: ADME, organism-based; details: in vivo, 0.5 h
Rattus norvegicus [8] = assay: Evaluated for the distribution of radioactivity in tissues of female Fischer rats thyroid after 30 minutes intravenous administration; dose/g, range 19-24; format: ADME, organism-based, Thyroid gland; details: in vivo, 0.5 h; procedure, shortened: as §1
Rattus norvegicus [9] = assay: Evaluated for the distribution of radioactivity in tissues of female Fischer rats thyroid after 5 minutes intravenous administration; dose/g, range 13-18; format: ADME, organism-based, Thyroid gland; details: in vivo; procedure, shortened: as §1
Rattus norvegicus [10] = assay: Evaluated for the distribution of radioactivity in tissues of female Fischer rats blood after 5 minutes intravenous administration; dose/g, range 0.40-0.45; format: ADME, organism-based; details: in vivo
Rattus norvegicus [11] = assay: Evaluated for the distribution of radioactivity in tissues of female Fischer rats kidneys after 30 minutes intravenous administration; dose/g, range 7.21-7.95; format: ADME, organism-based, Kidney; details: in vivo, 0.5 h
Rattus norvegicus [12] = assay: Evaluated for the distribution of radioactivity in tissues of female Fischer rats thyroid after 60 minutes intravenous administration; dose/g, range 35-53; format: ADME, organism-based, Thyroid gland; details: in vivo, 1 h; procedure, shortened: as §1
Rattus norvegicus [13] = assay: Evaluated for the distribution of radioactivity in tissues of female Fischer rats heart after 30 minutes intravenous administration; dose/g, range 1.39-2.43; format: ADME, organism-based; details: in vivo, 0.5 h
Rattus norvegicus [14] = assay: Evaluated for the distribution of radioactivity in tissues of female Fischer rats heart after 5 minutes intravenous administration.; dose/g, range 2.20-2.97; format: ADME, organism-based; details: in vivo
Rattus norvegicus [15] = assay: Evaluated for the distribution of radioactivity in tissues of female Fischer rats heart after 60 minutes intravenous administration; dose/g, range 1.93-3.58; format: ADME, organism-based; details: in vivo, 1 h
Rattus norvegicus [16] = assay: Evaluated for the distribution of radioactivity in tissues of female Fischer rats liver after 30 minutes intravenous administration; dose/g, range 1.51-2.23; format: ADME, organism-based; details: in vivo, 0.5 h
Rattus norvegicus [17] = assay: Evaluated for the distribution of radioactivity in tissues of female Fischer rats liver after 5 minutes intravenous administration; dose/g, range 3.12-4.56; format: ADME, organism-based; details: in vivo; procedure, shortened: as §1
Rattus norvegicus [18] = assay: Evaluated for the distribution of radioactivity in tissues of female Fischer rats lungs after 30 minutes intravenous administration; dose/g, range 0.83-1.21; format: ADME, organism-based, Lung; details: in vivo, 0.5 h; procedure, shortened: as §1
Rattus norvegicus [19] = assay: Evaluated for the distribution of radioactivity in tissues of female Fischer rats liver after 60 minutes intravenous administration; dose/g, range 0.24-0.30; format: ADME, organism-based; details: in vivo, 1 h
Rattus norvegicus [20] = assay: Evaluated for the distribution of radioactivity in tissues of female Fischer rats kidneys after 5 minutes intravenous administration; dose/g, range 10.7-16.9; format: ADME, organism-based, Kidney; details: in vivo
Rattus norvegicus [21] = assay: Evaluated for the distribution of radioactivity in tissues of female Fischer rats kidneys after 60 minutes intravenous administration; dose/g, range 4.59-8.81; format: ADME, organism-based, Kidney; details: in vivo, 1 h
Rattus norvegicus [22] = assay: Evaluated for the distribution of radioactivity in tissues of female Fischer rats blood after 60 minutes intravenous administration; dose/g, range 0.15-0.23; format: ADME, organism-based; details: in vivo, 1 h
Rattus norvegicus [23] = assay: Evaluated for the distribution of radioactivity in tissues of female Fischer rats lungs after 5 minutes intravenous administration; dose/g, range 0.95-1.49; format: ADME, organism-based, Lung; details: in vivo
Rattus norvegicus [24] = assay: Evaluated for the distribution of radioactivity in tissues of female Fischer rats lungs after 60 minutes intravenous administration; dose/g, range 0.83-2.11; format: ADME, organism-based, Lung; details: in vivo, 1 h
Rattus norvegicus [25] = assay: Evaluated for the distribution of radioactivity in tissues of female Fischer rats blood after 30 minutes intravenous administration; dose/g, range 0.22-0.32; format: ADME, organism-based; details: in vivo, 0.5 h
Rattus norvegicus [26] = assay: Evaluated for the distribution of radioactivity in tissues of female Fischer rats blood after 5 minutes intravenous administration; dose/g, range 0.25-0.34; format: ADME, organism-based; details: in vivo
Rattus norvegicus [27] = assay: Evaluated for the distribution of radioactivity in tissues of female Fischer rats thyroid after 30 minutes intravenous administration; dose/g, range 32-42; format: ADME, organism-based, Thyroid gland; details: in vivo, 0.5 h
Rattus norvegicus [28] = assay: Evaluated for the distribution of radioactivity in tissues of female Fischer rats thyroid after 5 minutes intravenous administration; dose/g, range 22-25; format: ADME, organism-based, Thyroid gland; details: in vivo
Rattus norvegicus [29] = assay: Evaluated for the distribution of radioactivity in tissues of female Fischer rats thyroid after 60 minutes intravenous administration; dose/g, range 30-53; format: ADME, organism-based, Thyroid gland; details: in vivo, 1 h
Rattus norvegicus [30] = assay: Evaluated for the distribution of radioactivity in tissues of female Fischer rats lungs after 30 minutes intravenous administration; dose/g, range 0.99-1.23; format: ADME, organism-based, Lung; details: in vivo, 0.5 h
Rattus norvegicus [31] = assay: Evaluated for the distribution of radioactivity in tissues of female Fischer rats heart after 60 minutes intravenous administration; dose/g, range 3-3.70; format: ADME, organism-based; details: in vivo, 1 h
Rattus norvegicus [32] = assay: Evaluated for the distribution of radioactivity in tissues of female Fischer rats kidneys after 30 minutes intravenous administration; dose/g, range 10.5-14.4; format: ADME, organism-based, Kidney; details: in vivo, 0.5 h
Rattus norvegicus [33] = assay: Evaluated for the distribution of radioactivity in tissues of female Fischer rats heart after 30 minutes intravenous administration; dose/g, range 2.67-4.31; format: ADME, organism-based; details: in vivo, 0.5 h
Rattus norvegicus [34] = assay: Evaluated for the distribution of radioactivity in tissues of female Fischer rats heart after 5 minutes intravenous administration; dose/g, range 2.78-3.62; format: ADME, organism-based; details: in vivo
Rattus norvegicus [35] = assay: Evaluated for the distribution of radioactivity in tissues of female Fischer rats liver after 30 minutes intravenous administration; dose/g, range 0.57-0.72; format: ADME, organism-based; details: in vivo, 0.5 h
Rattus norvegicus [36] = assay: Evaluated for the distribution of radioactivity in tissues of female Fischer rats liver after 5 minutes intravenous administration; dose/g, range 1.26-2.45; format: ADME, organism-based; details: in vivo

Distribution (Rattus norvegicus [1]): 5.15% | Distribution (Rattus norvegicus [2]): 0.93% | Distribution (Rattus norvegicus [3]): 17.54% | Distribution (Rattus norvegicus [4]): 0.14% | Distribution (Rattus norvegicus [5]): 1.18% | Distribution (Rattus norvegicus [6]): 0.95% | Distribution (Rattus norvegicus [7]): 0.22% | Distribution (Rattus norvegicus [8]): 21% | Distribution (Rattus norvegicus [9]): 16% | Distribution (Rattus norvegicus [10]): 0.42% | Distribution (Rattus norvegicus [11]): 7.51% | Distribution (Rattus norvegicus [12]): 41% | Distribution (Rattus norvegicus [13]): 1.95% | Distribution (Rattus norvegicus [14]): 2.51% | Distribution (Rattus norvegicus [15]): 2.73% | Distribution (Rattus norvegicus [16]): 1.84% | Distribution (Rattus norvegicus [17]): 3.72% | Distribution (Rattus norvegicus [18]): 1.05%
SMILES: CCCCCCCC[P+](C)(C)CCC/C=C/I.[I-]

SMILES: I/C=C/CCC[As+](c1ccccc1)(c1ccccc1)c1ccccc1.[I-]
Distribution (Rattus norvegicus [19]): 0.27% | Distribution (Rattus norvegicus [20]): 13.14% | Distribution (Rattus norvegicus [21]): 6.92% | Distribution (Rattus norvegicus [22]): 0.19% | Distribution (Rattus norvegicus [23]): 1.24% | Distribution (Rattus norvegicus [24]): 1.31% | Distribution (Rattus norvegicus [25]): 0.26% | Distribution (Rattus norvegicus [26]): 0.31% | Distribution (Rattus norvegicus [27]): 37% | Distribution (Rattus norvegicus [28]): 23% | Distribution (Rattus norvegicus [29]): 43% | Distribution (Rattus norvegicus [30]): 1.09% | Distribution (Rattus norvegicus [31]): 3.37% | Distribution (Rattus norvegicus [32]): 12.01% | Distribution (Rattus norvegicus [33]): 3.17% | Distribution (Rattus norvegicus [34]): 3.22% | Distribution (Rattus norvegicus [35]): 0.64% | Distribution (Rattus norvegicus [36]): 1.78%
